Results taken from ChEMBL document CHEMBL5661974, “Pharmacologic characterization of a potent inhibitor of class I phosphatidylinositide 3-kinases” (Cancer Res, 2007).
Activity calls are given as the source filed them. The calls are words filed in the database; no cut-off is given here.

Experiments:
[1] = Cmax in BALB/C mouse kidney at 2.5 mg/kg, iv by LC-MS/MS analysis; format: ADME, organism-based
Method in brief: (§1)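 Female BALB/c mice, 6–8 weeks old, given 2.5 mg/kg i.v. in 10% DMSO, 0.5% Tween 20 in saline. Plasma came from serial bleeds; tissues were homogenized in 2 or 3 volumes PBS. Samples were methanol-precipitated with an analogue internal standard, then LC-MS/MS by multiple reaction monitoring against an 8-point external calibration of 2–20,000 nmol/L. Parameters came from WinNonlin noncompartmental analysis, model 201 for plasma and model 200 for tissues.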

[2] = Volume of distribution at steady state in BALB/C mouse at 2.5 mg/kg, iv by LC-MS/MS analysis; format: ADME, organism-based; settings: in vivo, read-out: Vdss; method in brief: as §1
[3] = Toxicity in human OVCAR-3 cells xenografted female Ncr model at 15 to 30 mg/kg, ip administered daily for 15 days; format: organism-based; settings: in vivo, 360 h, dose 15-30 mg/kg, time 15 day
[4] = Tmax in BALB/C mouse plasma at 50 mg/kg, ip by LC-MS/MS analysis; format: ADME, organism-based; settings: in vivo
Method in brief: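 Female BALB/c mice, 6–8 weeks old, dosed i.p. at 50 mg/kg in 20% […] β-cyclodextrin in saline, 0.1 mL/10 g. Serial blood samples; plasma was methanol-precipitated with an analogue internal standard. LC-MS/MS multiple reaction monitoring, external calibration 2–20,000 nmol/L. Noncompartmental analysis, model 200.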

OVCAR-3 [5] = settings: Homo sapiens, dose 100.0 mg/kg, route ip, time 750.0 min
[6] = Inhibition of recombinant human PI3K in cricetulus griseus CHO cells expressing GFP-tagged PDK1 assessed as translocation to the plasma membrane following IGF-1 stimulation by fluorescence assay
Method in brief: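 CHO cells expressing GFP-tagged AKT1, AKT2, AKT3 or PDK1, held in 0.05% serum with 0.1% BSA and stimulated with 100 nmol/L IGF-1. Plasma-membrane translocation was read by automated fluorescence imaging, with IC50 from concentration-response curves; Z' above 0.5.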

[7] = Half life in BALB/C mouse liver at 2.5 mg/kg, iv by LC-MS/MS analysis; format: ADME, organism-based; method in brief: as §1
HCT-116 [8] = test: Antitumor activity against PIK3CA mutant human HCT-116 cells xenografted female Ncr model assessed as T/C at 30 mg/kg, ip administered twice a daily for 21 days relative to control; format: functional; settings: time 21 day
[9] = Cmax in BALB/C mouse spleen at 2.5 mg/kg, iv by LC-MS/MS analysis; format: ADME, organism-based; method in brief: as §1
U-87 MG [10] = test: Antitumor activity against PTEN null human U-87MG cells xenografted female Ncr model assessed as T/C at 70 mg/kg, ip administered once a daily for 14 days relative to control; format: functional, U-87MG ATCC; settings: time 14 day
[11] = Tmax in BALB/C mouse kidney at 2.5 mg/kg, iv by LC-MS/MS analysis; format: ADME, organism-based; method in brief: as §1
U-87 MG [12] = test: Antiproliferative activity against human U-87MG cells harboring PTEN deletion assessed as cell growth inhibition incubated for 96 hrs by SRB assay; format: functional, U-87MG ATCC
MDA-MB-468 [13] = test: Antitumor activity against PTEN null human MDA-MB-468 cells xenografted female Ncr model assessed as body weight loss at 30 mg/kg, ip administered once a daily for 14 days relative to control; settings: time 14 day
[14] = AUClast in BALB/C mouse liver at 2.5 mg/kg, iv by LC-MS/MS analysis; format: ADME, organism-based; method in brief: as §1
[15] = Cmax in BALB/C mouse plasma at 2.5 mg/kg, iv by LC-MS/MS analysis; format: ADME, organism-based; method in brief: as §1
PC-3 = test: Antitumor activity against PTEN null human PC-3 cells xenografted male Ncr model assessed as body weight loss at 30 mg/kg, ip administered twice a daily for 14 days relative to control; settings: time 14 day
MDA-MB-468 [16] = test: Antitumor activity against PTEN null human MDA-MB-468 cells xenografted female Ncr model assessed as body weight loss at 30 mg/kg, ip administered twice a daily for 14 days relative to control; settings: time 14 day
U-87 MG [17] = test: Inhibition of cell migration in human U-87MG cells at 50 nmol/L incubated for 16 to 24 hrs by transwell assay relative to control; format: functional, U-87MG ATCC; settings: time 16-24 hrs
[18] = Inhibition of recombinant PI3K in human U2OS cells expressing GFP-tagged FKHR assessed as redistribution of cytoplasm to the nucleus before IGF-1 stimulation by fluorescence assay; format: cell-based
Method in brief: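 U2OS cells expressing GFP-FKHR, cultured in 0.7% serum, treated with inhibitor before IGF-1 stimulation. Nuclear redistribution of GFP was monitored by automated fluorescence imaging, and IC50 was taken from concentration-response curves; Z' above 0.5.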

[19] = Drug metabolism in human microsomes incubated for 30 mins by LC-MS/MS analysis; format: ADME, Microsome; settings: read-out: Drug metabolism
Method in brief: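 Mouse or human microsomes incubated 30 min with inhibitor at 1 or 10 μmol/L. Metabolite detection by LC-MS/MS on an ion trap, with a 10–90% methanol gradient over 6 min and scan range 50–1,000 amu.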

[20] = AUClast in BALB/C mouse plasma at 2.5 mg/kg, iv by LC-MS/MS analysis; format: ADME, organism-based; method in brief: as §1
HCT-116 [21] = test: Antitumor activity against PIK3CA mutant human HCT-116 cells xenografted female Ncr model assessed as body weight loss at 30 mg/kg, ip administered twice a daily for 14 days relative to control; settings: time 14 day
U-87 MG [22] = test: Antitumor activity against PTEN null human U-87MG cells xenografted female Ncr model assessed as body weight loss at 40 mg/kg, ip administered daily for 14 days relative to control; settings: time 14 day
U-87 MG [23] = test: Inhibition of recombinant PI3K in human U-87MG cells assessed as phosphorylation of AKT at ser473 at 5 times of GI50 concentration within 15 mins treatment by immunoblot analysis; format: cell-based
[24] = Volume of distribution in BALB/C mouse plasma at 2.5 mg/kg, iv by LC-MS/MS analysis; format: ADME, organism-based; method in brief: as §1
U-87 MG [25] = settings: Homo sapiens, time 24.0 hrs
[26] = Clearance in BALB/C mouse plasma at 2.5 mg/kg, iv by LC-MS/MS analysis; format: ADME, organism-based; method in brief: as §1
[27] = Tmax in BALB/C mouse spleen at 2.5 mg/kg, iv by LC-MS/MS analysis; format: ADME, organism-based; method in brief: as §1
OVCAR-3 [28] = settings: Homo sapiens, dose 100.0 mg/kg, route ip, time 750.0 min; remark: listed apart in the source
[29] = AUClast in BALB/C mouse kidney at 2.5 mg/kg, iv by LC-MS/MS analysis; format: ADME, organism-based; method in brief: as §1
[30] = Cmax in BALB/C mouse liver at 2.5 mg/kg, iv by LC-MS/MS analysis; format: ADME, organism-based; method in brief: as §1
U-87 MG [31] = settings: Homo sapiens, time 24.0 hrs; remark: listed apart in the source

Cmax [1]: 2020 nM
Vd [2]: 0.052 L
Tmax [4]: 15 min
IC50 [6]: 66 nM
half-life [7]: 252 min
Cmax [9]: 1360 nM
Tmax [11]: 4.98 min
GI50 (U-87 MG [12]): 180 nM
AUC(0-t) [14]: 0.801 µM·h
Cmax [15]: 4170 nM
IC50 [18]: 30 nM
metabolised at 0.5 h [19]: > 70%
AUC(0-t) [20]: 0.624 µM·h
Vd [24]: 0.2 L
clearance [26]: 3.17 mL/min
Tmax [27]: 4.98 min
AUC(0-t) [29]: 0.453 µM·h
Cmax [30]: 802 nM
Structure (SMILES): Oc1cccc(-c2nc(N3CCOCC3)c3oc4ncccc4c3n2)c1 [PI-103]
Activity [3]: Toxic
inhibition (OVCAR-3 [5]): Active
T/C (HCT-116 [8]): 48%
T/C (U-87 MG [10]): 45.8%
Body weight loss (MDA-MB-468 [13]): <15%
Body weight loss (PC-3): <15%
Body weight loss (MDA-MB-468 [16]): <15%
inhibition at 0.05 µM (U-87 MG [17]): 44%
Body weight loss (HCT-116 [21]): <15%
Body weight loss (U-87 MG [22]): <15%
inhibition (U-87 MG [23]): Active
inhibition (U-87 MG [25]): Active
inhibition (OVCAR-3 [28]): Active
inhibition (U-87 MG [31]): Active
